The source of these data is PubChem BioAssay.

Structures are written as SMILES. Active and inactive are the calls of the source.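 How the source made its calls, unless noted: active means inhibition of the reporter signal at or above 50%; inactive means inhibition below 50%.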

Experiment [1] can be described thus: inhibitors of TNFa-induced NFkB p65 translocation, primary screen, imaging, HUVEC, MLSMR starter and 10KST1 sets (AID 438;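 active means inhibition above 20% together with a positive visual image hit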;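 further: compound added about 3h40 before a 20 min TNFalpha stimulation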;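 on inhibition: signal is the nuclear over cytoplasmic p65 intensity ratio per well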). To be noted: HUVEC TNFa-induced p65 nuclear translocation; cell count: measured here: nuclei count (cytotoxicity indicator), at 2.08 µM; inhibition: at 2 µM, stronger effect = higher value, 0% TNFa-plus-vehicle, 100% no-TNFa wells.
Experiment [2] in a line: inhibitors of mutant huntingtin aggregation, primary screen, imaging, exon1htt(103Q)mCFP cells, high-content imaging (AID 483;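 active means visual image review flags a hit and inhibition of aggregation exceeds 20%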;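 further: compound exposure lasted 3 days before fixation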;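 on nuclei count: percent of the per-plate median nuclei count of sample wells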). As to conditions: exon1htt(103Q)mCFP cell line, aggregate imaging, at 2 µM; inhibition of aggregation: stronger effect = higher value; nuclei count: measured here: cell count, toxicity.
Experiment [3] is described as follows: inhibitors of E-selectin induction by TNFa, primary screen, imaging, HUVEC, immunofluorescence, MLSMR starter and 10KST1 sets (AID 487;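 active means visually confirmed hit in the image check and inhibition above 20%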;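 on inhibition: signal is fraction of cell area covered by stained E-selectin grains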;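 on nuclei count: 100% = median nuclei count of all wells on the same plate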). As to conditions: HUVEC TNFalpha-induced E-selectin immunofluorescence imaging, at 2 µM; inhibition: stronger effect = higher value; nuclei count: measured here: cell number, toxicity.
Experiment [4] concerns the target Voltage-gated potassium channel subunit beta-2 (Rattus norvegicus) (UniProt P62483). In words: KvBeta enzyme negative modulators, primary screen, biochemical, NADPH fluorescence (AID 622;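 active means fluorescence slope higher than the sample average by over 3 SD, cut at about -0.22 in these data, passing the limit was not always enough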;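 further: slope of raw intensity against log time taken from 70 to 1610 s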). As to conditions: recombinant KvBeta, 4-cyanobenzaldehyde reduction, at 10 µM, stronger effect = higher value.
For experiment [5] the target is unchanged. The experiment can be described thus: KvBeta positive modulators, primary screen, biochemical, NADPH fluorescence (AID 623;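 active means NADPH fluorescence slope more negative than the mean of all samples by about 3 SD, 99.7% confidence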;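 further: fluorescence intensity change per second fitted from 20 to 320 s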). As to conditions: Recombinant KvBeta, NADPH fluorescence decrease slope, 10 min; at 10 µM; stronger effect = lower value.
In experiment [6] the target is Muscarinic acetylcholine receptor M4 (Homo sapiens) (UniProt P08173). In words: compounds altering M4/GIRK thallium flux, either direction, primary screen, M4 allosteric agonist project, cell-based, HEK293 M4/GIRK, BTC-AM (AID 625;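 active means fluorescence slope after compound addition differing from the mean of all tested samples at 99.7% confidence, mostly higher but some lower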;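 further: thallium influx through GIRK channels coupled to M4 in HEK293 cells with BTC-AM dye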). To be noted: at 10 µM, actives lie on both sides. In a few lines:
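Material: HEK293 cells with M4 receptor and GIRK channels; Times: cells overnight at 37 °C, BTC-AM loading 1 h, reads 2 min total; Technique: kinetic BTC-AM fluorescence sampled at 1 Hz, 10 s pre-addition baseline; Read-out basis: slope over 15–24 s of trace normalized to starting intensity; Controls: carbachol positive, DMSO negative.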

Experiment [7] in a line: inhibitors of Sendai virus-induced IRF3 signaling, primary screen, TLR/RLR signaling modifier project, cell-based, Sendai virus stimulus, luciferase, 10K MLSCN set (AID 602276;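 active means inhibition at or above 50% at 10 µM; inactive means inhibition below 50%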;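 further: firefly luciferase from ISG56 promoter only with Renilla not read in this screen; 0% = Sendai virus plus DMSO and 100% = medium plus DMSO without virus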). As to conditions: HEK293 RL24 IRF3 luciferase reporter, at 10 µM, stronger effect = higher value. (In general: Reporter assays use an easily measured gene product as a stand-in for the process of interest.)
Experiment [8] can be described thus: inhibitors of poly I:C-induced TLR3 signaling, primary screen, cell-based, poly I:C stimulus, luciferase, 10K MLSCN set (AID 602277). As to conditions: HEK293-TLR3 RL24 IRF3 luciferase reporter, at 10 µM, stronger effect = higher value.

Sequence of Voltage-gated potassium channel subunit beta-2 (Rattus norvegicus) (P62483 whole entry, looked up): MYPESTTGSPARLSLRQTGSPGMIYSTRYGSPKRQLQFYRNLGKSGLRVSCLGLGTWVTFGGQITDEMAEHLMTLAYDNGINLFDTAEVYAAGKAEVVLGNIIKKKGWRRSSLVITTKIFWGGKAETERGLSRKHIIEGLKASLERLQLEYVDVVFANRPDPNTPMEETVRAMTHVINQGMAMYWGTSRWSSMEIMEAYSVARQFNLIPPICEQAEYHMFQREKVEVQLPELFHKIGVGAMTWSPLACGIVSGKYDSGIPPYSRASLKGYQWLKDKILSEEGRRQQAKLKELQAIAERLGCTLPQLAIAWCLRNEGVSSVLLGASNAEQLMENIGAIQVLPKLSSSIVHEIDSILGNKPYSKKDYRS
Sequence of Muscarinic acetylcholine receptor M4 (Homo sapiens) (P08173 whole entry, looked up): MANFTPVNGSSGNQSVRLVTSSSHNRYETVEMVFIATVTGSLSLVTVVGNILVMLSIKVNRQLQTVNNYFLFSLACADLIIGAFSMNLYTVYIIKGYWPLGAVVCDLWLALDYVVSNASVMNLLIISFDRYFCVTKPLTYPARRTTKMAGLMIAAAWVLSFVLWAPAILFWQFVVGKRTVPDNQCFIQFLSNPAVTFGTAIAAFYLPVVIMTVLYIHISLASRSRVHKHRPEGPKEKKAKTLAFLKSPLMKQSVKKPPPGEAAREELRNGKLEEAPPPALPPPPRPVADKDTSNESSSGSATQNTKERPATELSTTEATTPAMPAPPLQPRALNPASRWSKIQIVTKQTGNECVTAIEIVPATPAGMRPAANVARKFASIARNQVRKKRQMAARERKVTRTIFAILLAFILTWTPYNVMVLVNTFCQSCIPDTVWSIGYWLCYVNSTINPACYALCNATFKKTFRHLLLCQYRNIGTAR

Regarding `O=C(COc1nnc2ccccn12)N1CCN(S(=O)(=O)c2ccccc2)CC1`, in experiment [1], the cell count turned out to be 691. In addition, the inhibition was -3.3% (inactive) in experiment [1], -18.1% (inactive) in experiment [3], -12.4% (inactive) in experiment [7] and 98.8% (active) in experiment [8]. In addition, the inhibition of aggregation in experiment [2] is -29.7% (inactive). Also, the nuclei count in experiment [2] came to 95.4%; in experiment [3], 122%. For the same molecule, the figures for the fluorescence slope in experiment [4] and in experiment [6] were -0.405 (inactive) and 0.00653 (inactive), respectively. The NADPH fluorescence slope in experiment [5] was -9.3e-05 (inactive).

As to `COc1ccc(CN2C(=O)CN=C2Nc2ccc(C)cc2C)cc1`, the cell count in experiment [1] is 809. Besides, the inhibition in experiment [1] is -7.5% (inactive); in experiment [3] it was -3.6% (inactive); in experiment [7], 16.8% (inactive); in experiment [8], 23% (inactive). In experiment [2], the inhibition of aggregation was -10.3% (inactive). Also, the nuclei count in experiment [2] is 122%; in experiment [3], 95.6%. Further, the fluorescence slope in experiment [4] is -0.555 (inactive); in experiment [6], 0.00584 (inactive). The NADPH fluorescence slope in experiment [5] was 6.9e-05 (inactive).

As for `Cc1cc(=O)oc2cc(Oc3ncccn3)ccc12`, the cell count in experiment [1] stood at 476. Further, the inhibition in experiment [1] was 2.4% (inactive); in experiment [3] it was -29.9% (inactive); in experiment [7], -6.46% (inactive); in experiment [8], -5.6% (inactive). In addition, the inhibition of aggregation in experiment [2] is 9% (inactive). Further, the nuclei count in experiment [2] came out at 93.1%; in experiment [3] it was 111%. For the same molecule, the figures for the fluorescence slope in experiment [4] and in experiment [6] were -0.427 (inactive) and 0.00578 (inactive), respectively. The NADPH fluorescence slope in experiment [5] was -1.6e-05 (inactive).

`O=C1CSC(c2cn(-c3ccccc3)nc2-c2ccccc2)N1Cc1ccco1` (centres undefined): the cell count in experiment [1] turned out to be 480. Further, the inhibition is -6.3% (inactive) in experiment [1], -89.3% (inactive) in experiment [3], -1.04% (inactive) in experiment [7] and 11.5% (inactive) in experiment [8]. Moreover, the inhibition of aggregation in experiment [2] is 5.2% (inactive). The nuclei count was 108% in experiment [2] and 88.2% in experiment [3]. Also, the fluorescence slope was -0.568 (inactive) in experiment [4] and 0.00714 (inactive) in experiment [6]. Moreover, the NADPH fluorescence slope in experiment [5] was -2.8e-05 (inactive).

For the molecule `CCOC(=O)C1C(=O)OC(C)(C)C1C(C)C(=O)c1ccc(OC)cc1` (centres undefined), in experiment [1], the cell count amounted to 605. For the same molecule, the inhibition was -6.4% (inactive) in experiment [1], 3.9% (inactive) in experiment [3], 21.2% (inactive) in experiment [7] and 23.4% (inactive) in experiment [8]. The inhibition of aggregation in experiment [2] is -4.2% (inactive). For the same molecule, the values for the nuclei count in experiment [2] and in experiment [3] were 42.1% and 92.7%, respectively. In addition, the fluorescence slope in experiment [4] is -0.47 (inactive); in experiment [6] it was 0.00448 (inactive). Also, the NADPH fluorescence slope in experiment [5] was 3.2e-06 (inactive).

`O=C(C1CCN(S(=O)(=O)c2cccnc2)CC1)N1CCN(c2ccc(Cl)cc2)CC1`: the cell count in experiment [1] stood at 447. Besides, the inhibition is -1.6% (inactive) in experiment [1], -26.1% (inactive) in experiment [3], 7.3% (inactive) in experiment [7] and -25.5% (inactive) in experiment [8]. In addition, the inhibition of aggregation in experiment [2] is 11.5% (inactive). The nuclei count worked out at 109% in experiment [2] and 100% in experiment [3]. In addition, the fluorescence slope in experiment [4] is -0.447 (inactive); in experiment [6], 0.00572 (inactive). For the same molecule, the NADPH fluorescence slope in experiment [5] is 3.3e-05 (inactive).

Regarding `CCOC(=O)C1CCN(C(=O)C2CCN(S(=O)(=O)c3cc(Cl)ccc3Cl)CC2)CC1`, the cell count in experiment [1] stood at 738. Besides, the inhibition in experiment [1] is -4.9% (inactive); in experiment [3], 4.5% (inactive); in experiment [7] it was 16% (inactive); in experiment [8] it was 9.65% (inactive). The inhibition of aggregation in experiment [2] was 14.8% (inactive). Further, the nuclei count in experiment [2] was 91.3%; in experiment [3] it was 96.7%. The fluorescence slope was -0.542 (inactive) in experiment [4] and 0.00485 (inactive) in experiment [6]. The NADPH fluorescence slope in experiment [5] was 2.5e-05 (inactive).

Take `O=C(O)COc1ccc(Oc2ccccc2)cc1`: in experiment [1], the cell count worked out at 357. In addition, the inhibition in experiment [1] is 0.5% (inactive); in experiment [3], -8.6% (inactive); in experiment [7], 3.08% (inactive); in experiment [8] it was 9.93% (inactive). In addition, the inhibition of aggregation in experiment [2] is 0.7% (inactive). Besides, the nuclei count in experiment [2] worked out at 103%; in experiment [3], 112%. For the same molecule, the fluorescence slope is -0.567 (inactive) in experiment [4] and 0.00744 (inactive) in experiment [6]. Also, the NADPH fluorescence slope in experiment [5] was 1.9e-05 (inactive).

For `CC(Oc1ccc(Br)cc1)C(=O)N1CCc2ccccc21` (centres undefined), the cell count in experiment [1] is 406. The inhibition in experiment [1] was 6.3% (inactive); in experiment [3], -97.2% (inactive); in experiment [7], -4.76% (inactive); in experiment [8] it was -9.35% (inactive). In addition, the inhibition of aggregation in experiment [2] is 22.4% (inactive). In addition, the nuclei count in experiment [2] was found to be 104%; in experiment [3], 119%. Moreover, the results for the fluorescence slope in experiment [4] and in experiment [6] were -0.486 (inactive) and 0.00581 (inactive), respectively. The NADPH fluorescence slope in experiment [5] was 5.9e-05 (inactive).

In the case of `C#CC(CO)N(CCN(Cc1ccccc1)C(C#C)CO)Cc1ccccc1` (centres undefined), in experiment [1], the cell count turned out to be 370. Besides, the inhibition in experiment [1] is 1.8% (inactive); in experiment [3] it was -29.5% (inactive); in experiment [7], 15.5% (inactive); in experiment [8], 20.6% (inactive). Further, the inhibition of aggregation in experiment [2] is -12.5% (inactive). Besides, the nuclei count in experiment [2] amounted to 104%; in experiment [3], 112%. The fluorescence slope in experiment [4] is -0.329 (inactive); in experiment [6], 0.00458 (inactive). Besides, in experiment [5], the NADPH fluorescence slope is -5.4e-05 (inactive).

`O=C(Cc1ccccc1)Nc1nnc(-c2cccs2)s1`: the cell count in experiment [1] worked out at 373. For the same molecule, the inhibition is -5.4% (inactive) in experiment [1], -11.8% (inactive) in experiment [3], 7.41% (inactive) in experiment [7] and -69.9% (inactive) in experiment [8]. The inhibition of aggregation in experiment [2] was -3.5% (inactive). Moreover, the nuclei count amounted to 115% in experiment [2] and 130% in experiment [3]. Moreover, the fluorescence slope is -0.521 (inactive) in experiment [4] and 0.00894 (inactive) in experiment [6]. The NADPH fluorescence slope in experiment [5] is -1.2e-05 (inactive).

For `COc1cccc(CNC(=O)C2CCN(c3cnccn3)CC2)c1`, the cell count in experiment [1] stood at 399. For the same molecule, the inhibition in experiment [1] was -8.4% (inactive); in experiment [3], -82.7% (inactive); in experiment [7] it was 18.8% (inactive); in experiment [8] it was 18.1% (inactive). Moreover, the inhibition of aggregation in experiment [2] was 17.9% (inactive). Besides, the nuclei count in experiment [2] came out at 98.8%; in experiment [3] it was 86.8%. Also, the fluorescence slope is -0.548 (inactive) in experiment [4] and 0.00424 (inactive) in experiment [6]. The NADPH fluorescence slope in experiment [5] is 5.8e-06 (inactive).

Turning to `COc1cc(NC(=O)C2CC(c3cccc(OC)c3OC)=NO2)cc(OC)c1OC` (centres undefined), the cell count in experiment [1] is 711. Further, the inhibition in experiment [1] is -12.2% (inactive); in experiment [3], -176% (inactive); in experiment [7], 17.4% (inactive); in experiment [8] it was -1.09% (inactive). Moreover, the inhibition of aggregation in experiment [2] is -18.4% (inactive). Besides, the nuclei count worked out at 76.9% in experiment [2] and 104% in experiment [3]. Further, the fluorescence slope in experiment [4] is -0.573 (inactive); in experiment [6], 0.0048 (inactive). Also, the NADPH fluorescence slope in experiment [5] was 2.2e-05 (inactive).

On to `O=C(NCC(=O)N(CCc1ccccc1)C(C(=O)NC1CCCC1)c1cccnc1)c1ccco1` (centres undefined), for which the cell count in experiment [1] was found to be 464. Also, the inhibition in experiment [1] was 6.5% (inactive); in experiment [3], -126% (inactive); in experiment [7] it was 7.14% (inactive); in experiment [8] it was 6.57% (inactive). In addition, in experiment [2], the inhibition of aggregation is 2.2% (inactive). The nuclei count amounted to 108% in experiment [2] and 141% in experiment [3]. The figures for the fluorescence slope in experiment [4] and in experiment [6] were -0.493 (inactive) and 0.00509 (inactive), respectively. Also, the NADPH fluorescence slope in experiment [5] was 1.4e-05 (inactive).

One may read the inhibition as the relative decrease from the control value, in per cent.
